Reference: ChEMBL document CHEMBL1123397, “Antiarrhythmic activity of 17 beta-aminoestratrienes. Comparison of 3-ols and 3-acetates with the corresponding 3-(3-amino-2-hydroxypropyl) ethers” (1986)
Converted amounts (≈) assume the structure as drawn. The source made the active and inactive calls. The rule behind the calls is not given here.

Tests used:
[1] = organism: Cavia porcellus; assay: Compound was tested for antiarrhythmic activity (time taken to reach 50% repolarization) in guinea pig atria at 4(ug/mL) concentration; format: functional, Heart
Method in brief: (§1)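 Guinea pig left atria pinned in a recording chamber, superfused with carbogen-gassed Krebs solution at 35 ± 0.5 °C and electrically stimulated. Transmembrane action potentials were recorded with conventional microelectrodes, giving RMP, AP height, APD50, APD90 and maximum rate of depolarization. Values are mean ± SEM from n cells across five preparations.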

[2] = organism: Mus musculus; assay: ED 50 value against aconitine-induced arrhythmias in mice; format: functional
Method in brief: (§2)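 Anaesthetised mice were given test compound intraperitoneally, then aconitine intravenously to induce arrhythmia. At least three doses were tested in separate groups (n = 6-10). ED50 is the dose raising the arrhythmogenic aconitine dose 50% above the control requirement.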

[3] = organism: Cavia porcellus; assay: Compound was tested for antiarrhythmic activity (time taken to reach 90% repolarization) in guinea pig atria at 4(ug/mL) concentration; format: functional, Heart; method in brief: as §1
[4] = organism: Cavia porcellus; assay: Compound was tested for antiarrhythmic activity expressed as resting membrane potential (RMP) in guinea pig atria at 4 ug/mL concentration; format: functional; details: Heart; method in brief: as §1
[5] = organism: Cavia porcellus; assay: Compound was tested for antiarrhythmic activity expressed as action potential height (AP) in guinea pig atria at 4(ug/mL) concentration; format: functional, Heart; method in brief: as §1
[6] = organism: Cavia porcellus; assay: Compound was tested for antiarrhythmic activity (time taken to reach 90% repolarization) in guinea pig atria at 2(ug/mL) concentration; format: functional, Heart; method in brief: as §1
[7] = system: Rattus norvegicus; assay: Compound was tested for antagonism of Ventricular Fibrilloflutter (VF) evoked by coronary artery ligation in the rat measured at 0.5 mg/kg dose; format: functional, Heart
Method in brief: (§3)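 Male Wistar rats, anaesthetised and artificially ventilated, with left thoracotomy; silk suture under main left coronary artery. After stabilization, test drug or vehicle i.v.; 14 min later isoprenaline 10 μg/kg; 1 min after that the ligature was tightened and VF incidence recorded over 30 min. Carotid pressure and lead II ECG monitored continuously. 7-12 animals per group.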

[8] = organism: Cavia porcellus; assay: Compound was tested for antiarrhythmic activity expressed as action potential height (AP) in guinea pig atria at 2(ug/mL) concentration; format: functional, Heart; method in brief: as §1
[9] = organism: Cavia porcellus; assay: Compound was tested for antiarrhythmic activity (maximum rate of phase 0 depolarization- MRD) in guinea pig atria at 2(ug/mL) concentration; format: functional, Heart; method in brief: as §1
[10] = organism: Cavia porcellus; assay: Compound was tested for antiarrhythmic activity (time taken to reach 90% repolarization) in guinea pig atria at 8(ug/mL) concentration; format: functional, Heart; method in brief: as §1
[11] = system: Rattus norvegicus; assay: Effect on heart rate before isoprenaline induced tachycardia in the anesthetized rat at 0.5 mg/kg dose; format: functional
Method in brief: (§4)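 Same ligation protocol in anaesthetised male Wistar rats. Heart rate was taken from the lead II ECG at three points: just before i.v. drug or vehicle, 14 min after it (just before isoprenaline 10 μg/kg), and 1 min after isoprenaline. Pre vs post rates and isoprenaline responses vs controls were compared by Student's t test. Mean ± SEM of 7-12 observations.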

[12] = organism: Cavia porcellus; assay: Compound was tested for antiarrhythmic activity expressed as resting membrane potential (RMP) in guinea pig atria at 2 ug/mL concentration; format: functional; details: Heart; method in brief: as §1
[13] = system: Rattus norvegicus; assay: Mean change in heart rate recorded 14 min after the administration of compound.; format: functional
Method in brief: (§5)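 Test drug or vehicle was given i.v., and isoprenaline (10 µg/kg) 14 min later. Heart rate was read from the lead II ECG just before drug, at 14 min (pre-isoprenaline) and 1 min after isoprenaline. Compared by Student's t test; 7–12 animals per group; mean ± SEM.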

[14] = system: Rattus norvegicus; assay: Effective dose of compound that antagonized arrhythmias evoked by coronary artery ligation in the rat was measured at 0.5 mg/kg dose; format: functional
[15] = system: Rattus norvegicus; assay: Effect on heart rate after isoprenaline induced tachycardia in the anesthetized rat at 0.5 mg/kg dose; format: functional; method in brief: as §4
[16] = organism: Cavia porcellus; assay: Compound was tested for antiarrhythmic activity (time taken to reach 50% repolarization) in guinea pig atria at 2(ug/mL) concentration; format: functional, Heart; method in brief: as §1
[17] = organism: Cavia porcellus; assay: Compound was tested for antiarrhythmic activity expressed as action potential height (AP) in guinea pig atria at 8(ug/mL) concentration; format: functional, Heart; method in brief: as §1
[18] = organism: Cavia porcellus; assay: Compound was tested for antiarrhythmic activity (time taken to reach 50% repolarization) in guinea pig atria at 8(ug/mL) concentration; format: functional, Heart; method in brief: as §1
[19] = organism: Cavia porcellus; assay: Compound was tested for antiarrhythmic activity expressed as resting membrane potential (RMP) in guinea pig atria at 8 ug/mL concentration; format: functional; details: Heart; method in brief: as §1
[20] = organism: Cavia porcellus; assay: Concentration required to reduce maximum following frequencu (MFF) of isolated guinea pig atria by 25%; format: functional
Method in brief: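 Guinea pig left atria in an organ bath of Krebs solution at 35 °C, gassed with carbogen, electrically driven, isometric contractions recorded. Drugs added cumulatively; maximum following frequency determined 6 min after each concentration. Concentration reducing MFF by 25% (EC25) calculated from six preparations.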

[21] = organism: Rattus norvegicus; assay: Maximum increase in heart rate evoked by isoprenaline.; format: functional; method in brief: as §5
[22] = system: Rattus norvegicus; assay: Effect on heart rate on 1 min post isoprenaline induced tachycardia in the anesthetized rat at 0.5 mg/kg dose.; format: functional; method in brief: as §5
[23] = system: Rattus norvegicus; assay: Compound was tested for antagonism of Ventricular Fibrilloflutter (VF) evoked by coronary artery ligation in the rat measured at 0.2 mg/kg dose; format: functional, Heart; method in brief: as §3
[24] = organism: Cavia porcellus; assay: Compound was tested for antiarrhythmic activity (maximum rate of phase 0 depolarization- MRD) in guinea pig atria at 4(ug/mL) concentration; format: functional, Heart; method in brief: as §1
[25] = organism: Cavia porcellus; assay: Compound was tested for antiarrhythmic activity (maximum rate of phase 0 depolarization- MRD) in guinea pig atria at 8(ug/mL) concentration; format: functional, Heart; method in brief: as §1
[26] = system: Rattus norvegicus; assay: Antagonism of Ventricular Fibrilloflutter (VF) evoked by coronary artery ligation in the rat measured at 2 mg/kg dose; format: functional, Heart; method in brief: as §3
[27] = system: Rattus norvegicus; assay: Compound was tested for antagonism of Ventricular Fibrilloflutter (VF) evoked by coronary artery ligation in the rat measured at 1 mg/kg dose; format: functional, Heart; method in brief: as §3
[28] = system: Rattus norvegicus; assay: Effect on heart rate before isoprenaline induced tachycardia in the anesthetized rat at 1 mg/kg dose; format: functional; method in brief: as §4
[29] = organism: Mus musculus; assay: ED 50 value against aconitine-induced arrhythmias in mice; IA is Inactive; format: functional, organism-based; method in brief: as §2
[30] = system: Rattus norvegicus; assay: Effective dose that antagonized arrhythmias evoked by coronary artery ligation in the rat was measured at 2.0 mg/kg dose; format: functional
[31] = system: Rattus norvegicus; assay: Effect on heart rate after isoprenaline induced tachycardia in the anesthetized rat at 1 mg/kg dose; format: functional; method in brief: as §4
[32] = system: Rattus norvegicus; assay: Effect on heart rate on 1 min post isoprenaline induced tachycardia in the anesthetized rat at 1.0 mg/kg dose.; format: functional; method in brief: as §5
[33] = system: Rattus norvegicus; assay: Effect on heart rate after isoprenaline induced tachycardia in the anesthetized rat at 2 mg/kg dose; format: functional; method in brief: as §4
[34] = system: Rattus norvegicus; assay: Effect on heart rate before isoprenaline induced tachycardia in the anesthetized rat at 2 mg/kg dose; format: functional; method in brief: as §5
[35] = system: Rattus norvegicus; assay: Effect of teh compound on heart rate on 1 min post isoprenaline induced tachycardia in the anesthetized rat at 2.0 mg/kg dose.; format: functional; method in brief: as §4
[36] = system: Rattus norvegicus; assay: Effective dose that antagonized arrhythmias evoked by coronary artery ligation in the rat was measured at 0.01 mg/kg dose; format: functional
[37] = system: Rattus norvegicus; assay: Compound was tested for antagonism of Ventricular Fibrilloflutter (VF) evoked by coronary artery ligation in the rat measured at 0.05 mg/kg dose; format: functional, Heart; method in brief: as §3
[38] = system: Rattus norvegicus; assay: Compound was tested for antagonism of Ventricular Fibrilloflutter (VF) evoked by coronary artery ligation in the rat measured at 0.01 mg/kg dose; format: functional, Heart; details: dose 0.1 mg/kg; in the assay text read “0.1 mg/kg” for “0.01 mg/kg”; method in brief: as §3
[39] = system: Rattus norvegicus; assay: Effect on heart rate on 1 min post isoprenaline induced tachycardia in the anesthetized rat at 2.0 mg/kg dose.; format: functional; method in brief: as §5

CN(C)C1[C@H](O)C[C@H]2[C@@H]3CCc4cc(O)ccc4[C@H]3CC[C@]12C (some centres not stated)
APD50 [1]: 29 ms
ED50 [2]: 11.5 mg/kg
APD90 [3]: 74.2 ms
RMP [4]: 71.8 mV
AP [5]: 73.5 mV
APD90 [6]: 70.9 ms
VF [7]: 13%
AP [8]: 78.9 mV
MRD [9]: 86 V s-1
APD90 [10]: 98.9 ms
Heart rate [11]: 442 beats min-1
RMP [12]: 70.1 mV
Change [13]: -1.8%
ED50 [14]: 0.15 mg/kg
Heart rate [15]: 434 beats min-1
APD50 [16]: 29.6 ms
AP [17]: 69.9 mV
APD50 [18]: 43.5 ms
RMP [19]: 69.3 mV
EC25 [20]: 1.86 µg/mL (≈ 5.9 µM)
Increase [21]: 12.9%
Heart rate [22]: 490 beats min-1
VF [23]: 33%
MRD [24]: 60.1 V s-1
MRD [25]: 30.5 V s-1
VF [26]: 0%

CN(C)C1CC[C@H]2[C@@H]3CCc4cc(O)ccc4[C@H]3CC[C@]12C (some centres not stated)
ED50 [2]: 4.4 mg/kg
EC25 [20]: 1.65 µg/mL (≈ 5.51 µM)

CC(C)NCC(O)COc1ccc2c(c1)CC[C@@H]1[C@@H]2CC[C@]2(C)C(N(C)C)CC[C@@H]12 (some centres not stated)
VF [27]: 29%
Heart rate [28]: 405 beats min-1
ED50 [29]: inactive
Change [13]: -4.4%
ED50 at 2 mg/kg [30]: < 1 mg/kg
EC25 [20]: 16.1 µg/mL (≈ 38.8 µM)
Heart rate [31]: 387 beats min-1
Increase [21]: 1.6%
VF [26]: 14%
Heart rate [32]: 393 beats min-1

CNC1CC[C@H]2[C@@H]3CCc4cc(O)ccc4[C@H]3CC[C@]12C (some centres not stated)
ED50 [2]: 8.2 mg/kg
EC25 [20]: 2.09 µg/mL (≈ 7.32 µM)

CNC1CC[C@H]2[C@@H]3CCc4cc(OCC(O)CNC(C)C)ccc4[C@H]3CC[C@]12C (some centres not stated)
Heart rate [33]: 315 beats min-1
Heart rate [34]: 407 beats min-1
Heart rate [35]: 318 beats min-1
ED50 [29]: inactive
Change [13]: -22.6%
EC25 [20]: 11.9 µg/mL (≈ 29.7 µM)
Increase [21]: 1%

CN(C)C1CC[C@H]2[C@@H]3CCc4cc(OCC(O)CNC(C)(C)C)ccc4[C@H]3CC[C@]12C (some centres not stated)
VF [27]: 0%
ED50 [36]: 0.05 mg/kg
Heart rate [28]: 390 beats min-1
VF [37]: 38%
ED50 [29]: inactive
Change [13]: -6.9%
VF [38]: 25%
EC25 [20]: 24.1 µg/mL (≈ 56.2 µM)
Heart rate [31]: 363 beats min-1
Increase [21]: 3.4%
Heart rate [32]: 376 beats min-1

CNC1CC[C@H]2[C@@H]3CCc4cc(OCC(O)CNC(C)(C)C)ccc4[C@H]3CC[C@]12C (some centres not stated)
Heart rate [33]: 335 beats min-1
Heart rate [34]: 387 beats min-1
ED50 [29]: inactive
Change [13]: -13.4%
ED50 at 2 mg/kg [30]: < 2 mg/kg
EC25 [20]: 25.8 µg/mL (≈ 62.2 µM)
Increase [21]: 0%
VF [26]: 0%
Heart rate [39]: 335 beats min-1
